{"source": "ChEMBL document CHEMBL3272276", "about": "“Synthesis and antimicrobial evaluation of substituted 5,6-dihydro-5-nitrouracils” (1976)", "key": {"Pseudomonas aeruginosa [1]": {"system": "Pseudomonas aeruginosa", "assay": "Antimicrobial activity against Pseudomonas aeruginosa clinical isolate up to 0.4 umol/ml after 24 hrs by broth dilution assay", "assay_type": "functional, organism-based", "method_in_brief": "(§1)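 Clinical isolate tested by broth dilution in chemically defined medium. Serial dilutions span 0.4 to 0.005 μmol/ml. Incubation is 24 h at 35°. MIC is taken as the highest dilution of compound that prevents visible growth.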"}, "Escherichia coli [2]": {"system": "Escherichia coli", "assay": "Antimicrobial activity against Escherichia coli clinical isolate up to at 0.4 umol/ml after 24 hrs by broth dilution assay", "assay_type": "functional, organism-based", "method_in_brief": "as §1"}, "Staphylococcus aureus [3]": {"system": "Staphylococcus aureus", "assay": "Antimicrobial activity against Staphylococcus aureus clinical isolate up to 0.4 umol/ml after 24 hrs by broth dilution assay", "assay_type": "functional, organism-based", "method_in_brief": "as §1"}, "Candida albicans": {"system": "Candida albicans", "assay": "Antifungal activity against Candida albicans clinical isolate at 0.4 umol/ml after 24 hrs by broth dilution assay", "assay_type": "functional, organism-based", "method_in_brief": "(§2)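 Clinical isolates were tested by broth dilution using serial dilutions in chemically defined medium over 0.4 to 0.005 µmol/ml. Plates were incubated for 24 h at 35°. MIC was taken as the highest dilution that prevented visible growth.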"}, "[4]": {"system": "Trichophyton mentagrophytes", "assay": "Antifungal activity against Trichophyton mentagrophytes clinical isolate at 0.4 umol/ml after 48 hrs by broth dilution assay", "assay_type": "functional, organism-based", "method_in_brief": "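The clinical dermatophyte isolate was tested by broth dilution using serial dilutions in chemically defined medium over 0.4 to 0.005 µmol/ml. Inhibition was read after 48 h at 30°. MIC was the highest dilution with no visible growth.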"}, "Pseudomonas aeruginosa [5]": {"system": "Pseudomonas aeruginosa", "assay": "Antimicrobial activity against Pseudomonas aeruginosa clinical isolate after 24 hrs by broth dilution assay", "assay_type": "functional", "method_in_brief": "as §2"}, "Escherichia coli [6]": {"system": "Escherichia coli", "assay": "Antimicrobial activity against Escherichia coli clinical isolate after 24 hrs by broth dilution assay", "assay_type": "functional", "method_in_brief": "as §2"}, "Staphylococcus aureus [7]": {"system": "Staphylococcus aureus", "assay": "Antimicrobial activity against Staphylococcus aureus clinical isolate after 24 hrs by broth dilution assay", "assay_type": "functional", "method_in_brief": "as §2"}}, "note": "The source made the active and inactive calls. The rule behind the calls is not given here.", "data": [{"compound": "CC1NC(=O)NC(=O)C1[N+](=O)[O-]", "note": "(stereo unspecified)", "values": [{"measurement": "Activity", "setting": "Pseudomonas aeruginosa [1]", "value": "inactive"}, {"measurement": "Activity", "setting": "Escherichia coli [2]", "value": "inactive"}, {"measurement": "Activity", "setting": "Staphylococcus aureus [3]", "value": "inactive"}]}, {"compound": "O=C1NCC([N+](=O)[O-])C(=O)N1", "note": "(stereo unspecified)", "values": [{"measurement": "Activity", "setting": "Pseudomonas aeruginosa [1]", "value": "inactive"}, {"measurement": "Activity", "setting": "Escherichia coli [2]", "value": "inactive"}, {"measurement": "Activity", "setting": "Staphylococcus aureus [3]", "value": "inactive"}]}, {"compound": "Cc1[nH]c(=O)[nH]c(=O)c1[N+](=O)[O-]", "values": [{"measurement": "Activity", "setting": "Pseudomonas aeruginosa [1]", "value": "inactive"}, {"measurement": "Activity", "setting": "Escherichia coli [2]", "value": "inactive"}, {"measurement": "Activity", "setting": "Staphylococcus aureus [3]", "value": "inactive"}]}, {"compound": "O=c1[nH]c(=O)n(-c2ccc([N+](=O)[O-])cc2)cc1[N+](=O)[O-]", "values": [{"measurement": "Activity", "setting": "Pseudomonas aeruginosa [1]", "value": "inactive"}, {"measurement": "Activity", "setting": "Escherichia coli [2]", "value": "inactive"}, {"measurement": "Activity", "setting": "Staphylococcus aureus [3]", "value": "inactive"}]}, {"compound": "CCOC(=O)[C@H]1O[C@@H](n2cc([N+](=O)[O-])c(=O)[nH]c2=O)[C@H](O)[C@@H]1O", "values": [{"measurement": "Activity", "setting": "Pseudomonas aeruginosa [1]", "value": "inactive"}, {"measurement": "Activity", "setting": "Escherichia coli [2]", "value": "inactive"}, {"measurement": "Activity", "setting": "Staphylococcus aureus [3]", "value": "inactive"}]}, {"compound": "O=C1NC(=O)N(c2ccc([N+](=O)[O-])cc2)CC1[N+](=O)[O-]", "note": "(stereo unspecified)", "values": [{"measurement": "Activity", "setting": "Pseudomonas aeruginosa [1]", "value": "inactive"}, {"measurement": "Activity", "setting": "Escherichia coli [2]", "value": "inactive"}, {"measurement": "Activity", "setting": "Staphylococcus aureus [3]", "value": "inactive"}]}, {"compound": "[N-]=[N+]=C1C=NC(=O)NC1=O", "values": [{"measurement": "Activity", "setting": "Candida albicans", "value": "inactive"}, {"measurement": "Activity", "setting": "[4]", "value": "inactive"}, {"measurement": "MIC", "setting": "Pseudomonas aeruginosa [5]", "value": 40, "unit": "µM"}, {"measurement": "MIC", "setting": "Escherichia coli [6]", "value": 20, "unit": "µM"}, {"measurement": "MIC", "setting": "Staphylococcus aureus [7]", "value": 10, "unit": "µM"}]}, {"compound": "[N-]=[N+]=C1C(=O)NC(=O)NC1O", "note": "(stereo unspecified)", "values": [{"measurement": "Activity", "setting": "Candida albicans", "value": "inactive"}, {"measurement": "Activity", "setting": "[4]", "value": "inactive"}, {"measurement": "MIC", "setting": "Pseudomonas aeruginosa [5]", "value": 20, "unit": "µM"}, {"measurement": "MIC", "setting": "Escherichia coli [6]", "value": 10, "unit": "µM"}, {"measurement": "MIC", "setting": "Staphylococcus aureus [7]", "value": 20, "unit": "µM"}]}, {"compound": "CCOC(=O)[C@H]1O[C@@H](N2CC([N+](=O)[O-])C(=O)NC2=O)[C@H](O)[C@@H]1O", "note": "(stereo partly specified)", "values": [{"measurement": "Activity", "setting": "Pseudomonas aeruginosa [1]", "value": "inactive"}, {"measurement": "Activity", "setting": "Escherichia coli [2]", "value": "inactive"}, {"measurement": "Activity", "setting": "Staphylococcus aureus [3]", "value": "inactive"}]}]}
